The structures appear in SMILES notation.

This data set can be described thus: Toxicity liver stage against HepG2, at 10uM. It counts as cell-based. Further details: test concentration 10 uM, cell line HepG2-A16-CD81EGFP. The following applies: human, HepG2-A16-CD81EGFP cells; read-out: INHIBITION
The method in brief:
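Uninfected HepG2-A16-CD81EGFP cells, 3 × 10^3 per well, 1536-well, plated on prespotted compound at 10 μM final, parasite-free screening media added to match infected plates; puromycin 10 μM positive, DMSO 0.5% negative; run in parallel with 48 h PbLuc assay at 37 °C, 5% CO2; viability by CellTiter-Glo luminescence, normalized to controls.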
As to `Clc1ccc(-c2c[nH]c([C@@H]3COCCN3)n2)cc1`, the cytotoxicity at 10 µM was -10.1%.
For the compound `CN(Cc1ccccc1)C(=O)Cn1nc(N2CCOCC2)ccc1=O`, the cytotoxicity at 10 µM came to 9.55%.
As to `O=C(c1ccco1)N1C[C@H]2CCCN(C(=O)c3ccsc3)[C@H]2C1`, the cytotoxicity at 10 µM stood at 8.36%.
Consider `c1ccc(CN2Cc3ccnn3CC(COCc3cccnc3)C2)nc1` (configuration not stated), for which the cytotoxicity at 10 µM is -146%.
For the compound `CCN1C(=O)C2(CCOCC2)c2cc(NC(=O)c3cnccn3)ccc21`, the cytotoxicity at 10 µM is -2.98%.
In the case of `CC(C)N(C)C(=O)C1=NOC2(CCN(C(=O)NCc3cccnc3)C2)C1` (configuration not stated) it was -3.75%; in that of `COC(=O)N1CCc2ccc(NC(=O)c3cn(C)nn3)cc2C1`, -1.3%; in that of `COCC(=O)N1CCC(c2nc3ccc(-c4ccccc4)cn3n2)CC1`, -0.555%.
The value for `CC(C)n1cc(S(=O)(=O)N2CCSCC2)cn1` was 6.64%; that for `COc1cc2cc(C(=O)N[C@@H](C)C(=O)O)n(C)c2c(OC)c1OC` was 12.5%.
The value for `CCS(=O)(=O)Nc1ccn(Cc2cccc(Cl)c2)n1` was -4.49%.
`CCC(C)c1noc(C2CCN(C(=O)c3cccs3)CC2)n1` (configuration not stated): the cytotoxicity at 10 µM is -12.8%.
In the case of `CC1CCc2nn(CCNC(=O)C3CCCC3)c(=O)cc2C1` (configuration not stated) it was 7.71%; in that of `Cc1ccc2c(c1)C(=O)NCC1(CCN(C(=O)c3csc(C)c3)CC1)O2`, -27.7%; in that of `O=C(CCC(=O)N1CCc2ccccc2C1)c1cccs1`, -61.8%.
For `COc1ccc(NC(=O)N2CCN(CCSc3ccccc3)CC2)cc1`, the cytotoxicity at 10 µM amounted to 6.13%.
As to `O=C(C1CC1)N(CCc1ccccc1)C1CCOC1` (configuration not stated), the cytotoxicity at 10 µM is -6.93%.
As for `N#Cc1ccc(CN2CCCCC2Cn2cncn2)c(F)c1` (configuration not stated), the cytotoxicity at 10 µM was -1.34%.
As to `CC(C)c1cc(C(=O)N2Cc3ccccc3CC2C(=O)O)nn1C` (configuration not stated), the cytotoxicity at 10 µM came to 7.97%.
As to `CCc1ncc2c(n1)CN(c1nnc(C)c(C)c1C#N)CC2`, the cytotoxicity at 10 µM is -134%.
With `CCOc1ncccc1CNC(=O)c1csc(Br)c1`, the cytotoxicity at 10 µM stood at 0.291%.
Consider `CC1(C)CC1C(=O)NS(=O)(=O)Cc1cc(-c2ccccc2)no1` (configuration not stated), for which the cytotoxicity at 10 µM is -11%.
Turning to `CC1(C)COCCN1C(=O)Cc1csc(Cc2ccccn2)n1`, the cytotoxicity at 10 µM is 3.31%.
In the case of `Cc1ccccc1C1CCN(C(=O)CCNS(C)(=O)=O)C1` (configuration not stated), the cytotoxicity at 10 µM is -1.03%.
In the case of `Cc1ccccc1CS(=O)(=O)c1nnc(N2CCOCC2)s1` it was -9.61%; in that of `O=C(NC1CC1)C1CCCN(c2cccc(C(F)(F)F)n2)C1` (configuration not stated), 2.43%.
The value for `CC(NCc1ccc(-c2ccc(F)cc2)o1)c1nnc2n1CCC2` (configuration not stated) was -4.21%; that for `COc1cc(C)nc(N2CCN(C(=O)CCc3cccs3)CC2)n1` was 5.77%; that for `COC(=O)C(C)(C)NC(=O)C1CC(=O)N(CC(F)(F)F)C1` (configuration not stated) was -141%.
The value for `CC(C)c1cc(C(=O)NC2CCN(CC(N)=O)CC2)nn1C(C)(C)C` was -6.95%; that for `COc1ccccc1C(NC(=O)C1CCC1)c1noc(C)n1` (configuration not stated) was 0.338%; that for `Cc1nc(CCNC(=O)NC(C)c2ccc3c(c2)OCCO3)cs1` (configuration not stated) was -1.18%.
As to `COCc1ccccc1CNC(=O)CNc1cccc(Cl)c1OC`, the cytotoxicity at 10 µM turned out to be 6.39%.
In the case of `O=C(NCc1ccc2c(c1)OCO2)N1CCCC2(C1)OCCO2` it was 3.07%.
The value for `COc1ccccc1COCC(O)CN(C)c1ccc(C)cc1C` (configuration not stated) was 9.6%; that for `O=C(NCCn1ccnc1)c1csc2c1CCCC2` was -1.34%.
For `Cc1cc(CNC(=O)CCc2ccc(S(N)(=O)=O)cc2)no1`, the cytotoxicity at 10 µM is 7.81%.
Turning to `O=C(Cn1cc(I)cn1)N1CCNC1=O`, the cytotoxicity at 10 µM was found to be 1.53%.
Take `COCCC(=O)Nc1cc(CC(C)(C)C)n[nH]1`: the cytotoxicity at 10 µM was found to be 3.97%.
As to `COc1cccc(C2CCCN2C(=O)c2cc3c([nH]c2=O)CCC3)c1` (configuration not stated), the cytotoxicity at 10 µM was -12%.
The value for `Cc1noc(C(C)C)c1C(=O)NS(=O)(=O)c1ccc(Cl)cc1` was -8.59%; that for `CCn1c(CC2CCN(S(=O)(=O)Cc3ccccc3)CC2)nn(C)c1=O` was -2.43%; that for `COc1ccc(OC)c(-c2nc(CN(C)Cc3nonc3C)c(C)o2)c1` was 13.5%.
Turning to `CC(C)c1noc(Cn2ncc3ccccc3c2=O)n1`, the cytotoxicity at 10 µM is -3.69%.
Take `CN(CCO)C[C@@H]1CN(Cc2ccccc2C#N)C[C@@H]1CO`: the cytotoxicity at 10 µM was -0.951%.
As for `Cn1cccc1C(=O)N1CCC(c2nccn2Cc2ccncc2)CC1`, the cytotoxicity at 10 µM was -12%.
For the compound `Cc1ccc(C#N)c(N2CC(C)(C)[C@@](C)(O)C2)n1`, the cytotoxicity at 10 µM turned out to be 1.39%.
In the case of `Cc1nc(N)ccc1CC1COc2ccccc2C1` (configuration not stated), the cytotoxicity at 10 µM came out at 3.79%.
`Cc1ccccc1OC1CCN(C(=O)CNC(=O)N(C)C)CC1`: the cytotoxicity at 10 µM was found to be 9.83%.
Turning to `CC(C)N1CCC(N2CCN(C3CCC3)CC2CCO)CC1` (configuration not stated), the cytotoxicity at 10 µM was -12.5%.
As to `COC(=O)N1CC(C)=C(C)CN1C(=O)Nc1cccc(Cl)c1`, the cytotoxicity at 10 µM is 0.359%.
Take `Cc1cc(C(=O)N2CCCCC2C)ccc1NC(=O)N1CCOCC1` (configuration not stated): the cytotoxicity at 10 µM is 7.02%.
The value for `Cc1nc(CNC(=O)NCc2cccnc2N(C)C)cs1` was -2.15%; that for `CS(=O)(=O)NC1CCN(C(=O)NCc2ccccn2)CC1` was -5.04%; that for `COc1cccc(CN(C)CC(=O)NC2(C)CCS(=O)(=O)C2)c1` (configuration not stated) was -2.3%.
As for `O=C(NCCOc1ccc2c(c1)OCO2)N1CCCC(CO)C1` (configuration not stated), the cytotoxicity at 10 µM is -22.3%.
For `Cc1cc(C)n(CC2CN(Cc3nc(C4CC4)no3)CCO2)n1` (configuration not stated), the cytotoxicity at 10 µM is -5.13%.
Consider `CN(C)c1cc(CNC(=O)Nc2nnc(C3CC3)s2)ccn1`, for which the cytotoxicity at 10 µM is -10.8%.
For `CC(C)COC(C)C(=O)NCc1ccc(F)cc1` (configuration not stated), the cytotoxicity at 10 µM was -2.9%.
In the case of `O=C(Cc1ccc2c(c1)OCCO2)N1CCCC(n2cncn2)C1` (configuration not stated) it was -7.85%; in that of `O=C(NCc1cncc2c1CCN(Cc1ccccc1)C2)C1CC1`, 12.1%; in that of `CS(=O)(=O)N1CCC2(CC1)COC(COc1ccccn1)C2` (configuration not stated), 5.63%.
The value for `CCS(=O)(=O)N1C[C@H]2CN(Cc3cccnc3)C(=O)[C@H]2C1` was -17.8%; that for `O=C(c1cnoc1)N1CCC[C@]2(C[C@H](Oc3ncccc3F)CO2)C1` was -10.2%; that for `NC(=O)COc1ccc(CNCc2cc(F)cc(F)c2)cc1` was -7.85%.
For the compound `CS(=O)(=O)N1CC[C@H]2[C@H](C[C@@H](Cn3cncn3)N2CC2CC2)C1`, the cytotoxicity at 10 µM was -6.25%.
The value for `CN1CC2(CCN(C(=O)Cc3ccccn3)CC2)OCC1=O` was -3.39%; that for `CN(C)CC(=O)N1Cc2nnn(C)c2C(COCc2ccccn2)C1` (configuration not stated) was 9.26%; that for `CCN1CCC2(CCN(Cc3nccs3)CC2)C1=O` was -0.311%.
`COCC(=O)N1CCC2(CCC2N(C)Cc2ccco2)CC1` (configuration not stated): the cytotoxicity at 10 µM was determined as 0.169%.
The value for `C[C@@H]1CN(S(C)(=O)=O)C[C@]12CCN(Cc1cccnc1)C2=O` was 0.169%; that for `O=C(c1cc(Cl)c[nH]c1=O)N1C[C@H]2CC[C@@H](C1)N(Cc1ccccc1)C2` was -113%.

Source of the values: ChEMBL document CHEMBL4513216, “Probing the Open Global Health Chemical Diversity Library for Multistage-Active Starting Points for Next-Generation Antimalarials” (ACS Infect Dis, 2020).
